{"source": "ChEMBL document CHEMBL1125396", "about": "“Synthesis and in vitro biological profile of all four isomers of the potent muscarinic agonist 3-(3-methyl-1,2,4-oxadiazol-5-yl)-1-azabicyclo[2.2.1]heptane” (J Med Chem, 1992)", "key": {"[1]": {"experiment": "Ratio of Kapp(NMS)/Kapp(OXO-M)", "outline": "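Ratio of Kapp values from displacement of [3H]NMS (0.01–1.0 nM, 60 min, 30 °C) and of [3H]oxotremorine-M (0.2-5 nM, HEPES pH 7.4, 40 min, 30 °C) in rat cortical membranes; 2 μM atropine nonspecific; each Kapp occupancy-corrected geometric mean of ≥3 determinations.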"}, "[2]": {"biological_target": "T1, Muscarinic acetylcholine receptor M2 (Homo sapiens, UniProt P08172)", "T1 sequence (P08172 whole entry)": "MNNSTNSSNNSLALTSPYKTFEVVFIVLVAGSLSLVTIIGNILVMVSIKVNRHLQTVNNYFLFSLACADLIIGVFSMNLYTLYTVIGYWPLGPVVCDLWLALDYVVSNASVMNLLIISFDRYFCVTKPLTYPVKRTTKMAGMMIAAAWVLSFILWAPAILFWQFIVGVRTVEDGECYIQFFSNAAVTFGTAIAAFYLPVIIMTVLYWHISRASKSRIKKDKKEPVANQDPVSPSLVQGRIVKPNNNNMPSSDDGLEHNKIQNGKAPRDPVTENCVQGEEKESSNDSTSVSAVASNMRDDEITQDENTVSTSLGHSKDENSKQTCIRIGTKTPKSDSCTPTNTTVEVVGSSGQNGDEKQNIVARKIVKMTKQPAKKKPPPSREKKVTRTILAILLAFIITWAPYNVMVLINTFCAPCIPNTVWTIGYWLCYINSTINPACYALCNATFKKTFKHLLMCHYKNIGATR", "experiment": "In vitro negative chronotropic effect on electrically driven guinea pig atria(mediated by Muscarinic M2 receptor)", "assay_type": "functional, Cavia porcellus", "details": "target entry is the homologue from another species", "outline": "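Paired atria from male guinea pigs (300-400 g) under 1 g tension in Krebs bicarbonate with 22 mM glucose, paced by field stimulation (3-4 Hz, 2-3 ms). After 60 min equilibration, noncumulative dose-response curves for negative chronotropy, each application held to maximum effect; ≥45 min between curves. EC50 from geometric mean of at least two determinations.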"}, "[3]": {"biological_target": "T2, Muscarinic acetylcholine receptor M1 (Rattus norvegicus, UniProt P08482)", "T2 sequence (P08482 whole entry)": "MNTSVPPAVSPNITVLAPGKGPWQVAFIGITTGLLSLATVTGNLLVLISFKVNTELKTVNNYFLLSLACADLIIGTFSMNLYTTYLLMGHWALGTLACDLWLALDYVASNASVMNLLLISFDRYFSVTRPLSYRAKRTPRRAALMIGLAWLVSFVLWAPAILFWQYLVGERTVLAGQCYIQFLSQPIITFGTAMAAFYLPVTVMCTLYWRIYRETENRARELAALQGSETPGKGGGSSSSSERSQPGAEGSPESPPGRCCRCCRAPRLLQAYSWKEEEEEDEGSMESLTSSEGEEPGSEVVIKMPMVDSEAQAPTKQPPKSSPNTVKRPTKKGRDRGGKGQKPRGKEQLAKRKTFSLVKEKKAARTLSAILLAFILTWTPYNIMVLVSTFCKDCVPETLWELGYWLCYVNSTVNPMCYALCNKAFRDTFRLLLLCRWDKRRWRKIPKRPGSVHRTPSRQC", "experiment": "Compound was tested in vitro for depolarizing response on the rat superior cervical ganglion (mediated by Muscarinic M1 receptor)", "assay_type": "functional, tissue-based", "outline": "(§1)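 Responses related to a reference depolarizing response set at 1.0. Agonist concentration raised until response levelled off; EC50 taken as concentration giving half-maximum; at least two determinations, each ganglion from a different rat.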"}, "[4]": {"biological_target": "T3, Muscarinic acetylcholine receptor M2 (Homo sapiens) (UniProt P08172)", "T3 sequence (whole entry)": "T1 sequence (P08172 whole entry)", "experiment": "In Vitro evaluation for the relative maximum against Muscarinic M2 receptor compare to carbachol", "assay_type": "functional", "details": "Cavia porcellus", "outline": "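Guinea pig paired atria (male, 300-400 g) in Krebs bicarbonate with 22 mM glucose, 1 g tension, electrically paced (3-4 Hz, 2-3 ms); noncumulative dose-response curves to maximum negative chronotropic effect, ≥45 min apart; maximum response expressed relative to that of carbachol.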"}, "[5]": {"biological_target": "Muscarinic acetylcholine receptor M3 (Cavia porcellus) (UniProt Q8VH26)", "sequence (Q8VH26 1-587)": "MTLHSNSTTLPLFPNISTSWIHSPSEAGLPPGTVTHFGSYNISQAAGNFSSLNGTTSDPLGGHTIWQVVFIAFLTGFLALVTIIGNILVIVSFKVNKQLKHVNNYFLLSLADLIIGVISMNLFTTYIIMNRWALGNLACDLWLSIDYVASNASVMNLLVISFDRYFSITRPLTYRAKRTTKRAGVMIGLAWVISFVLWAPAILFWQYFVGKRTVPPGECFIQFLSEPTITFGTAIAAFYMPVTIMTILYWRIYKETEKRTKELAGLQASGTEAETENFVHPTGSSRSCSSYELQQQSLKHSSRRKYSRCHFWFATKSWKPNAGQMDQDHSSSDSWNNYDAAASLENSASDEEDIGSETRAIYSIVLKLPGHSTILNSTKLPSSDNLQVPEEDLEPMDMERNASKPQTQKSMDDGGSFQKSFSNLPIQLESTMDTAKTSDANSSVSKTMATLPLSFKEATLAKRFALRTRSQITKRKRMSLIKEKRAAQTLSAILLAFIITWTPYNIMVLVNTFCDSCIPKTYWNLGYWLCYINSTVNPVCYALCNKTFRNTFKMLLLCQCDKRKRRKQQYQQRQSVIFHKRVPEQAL", "experiment": "In vitro evaluation for the relative maximum against Muscarinic M3 receptor compare to carbachol", "assay_type": "functional", "outline": "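Guinea pig ileum longitudinal muscle-myenteric plexus (male, 300-400 g), 1 g tension, Krebs bicarbonate at 37 °C; isometric tension change measured to peak; maximum response expressed as percentage of that to 1 μM carbachol.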"}, "[6]": {"biological_target": "T4, Muscarinic acetylcholine receptor (Rattus norvegicus) (UniProt P08482+P08483+P08485+P08911+P10980)", "experiment": "In vitro ability to displace [3H]oxotremorine-M from the muscarinic receptor in rat cerebral cortical membranes", "assay_type": "cell membranes", "outline": "(§2)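 Rat cortical P2 membranes washed and resuspended 1/100 (wet w/v) in 20 mM HEPES pH 7.4. [3H]oxotremorine-M at 0.2-5 nM, nonspecific binding with 2 μM atropine; 40 min at 30 °C; filtration on polyethyleneimine-presoaked GF/C filters, saline wash, scintillation counting. Kapp corrected for ligand occupancy; four concentrations in triplicate; geometric mean of ≥3 determinations.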"}, "[7]": {"biological_target": "T5, Muscarinic acetylcholine receptor M1 (Rattus norvegicus) (UniProt P08482)", "T5 sequence (whole entry)": "T2 sequence (P08482 whole entry)", "experiment": "In vitro evaluation for the relative maximum against Muscarinic M1 receptor compare to muscarine", "assay_type": "functional", "outline": "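Maximum depolarizing response determined by raising agonist concentration until plateau, expressed relative to muscarine; responses related to a reference depolarization set at 1.0; ganglia each from a different rat.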"}, "[8]": {"biological_target": "T4, Muscarinic acetylcholine receptor (Rattus norvegicus)", "experiment": "In vitro ability to displace [3H]N-methylscopolamine from the muscarinic receptor in rat cerebral cortical membranes", "assay_type": "cell membranes", "outline": "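Rat (250-300 g) cerebral cortex crude synaptosomal-mitochondrial membranes (sucrose homogenate, 1000g then 17000g spins). [3H]NMS at 0.01–1.0 nM, nonspecific binding with 2 μM atropine; 60 min at 30 °C; GF/B filtration, saline rinses, scintillation counting. Kapp corrected for ligand occupancy; four concentrations in triplicate; geometric mean of ≥3 separate determinations.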"}, "[9]": {"biological_target": "Muscarinic acetylcholine receptor M3 (Cavia porcellus, UniProt Q8VH26)", "sequence (Q8VH26 whole entry)": "as the sequence (Q8VH26 1-587) above", "experiment": "In vitro contraction of guinea pig myenteric plexus preparation (mediated by Muscarinic M3 receptor)", "assay_type": "functional", "outline": "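Distal ileum longitudinal muscle-myenteric plexus strips from male guinea pigs (300-400 g) under 1 g tension in 3 mL Krebs bicarbonate, 37 °C, equilibrated ≥60 min. Isometric contraction read for ≥30 s to clear peak, ≥45 min between compounds; responses as % of 1 μM carbachol maximum. EC50 by nonlinear iterative curve fitting; geometric mean of at least four determinations.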"}, "[10]": {"biological_target": "T4, Muscarinic acetylcholine receptor (Rattus norvegicus)", "experiment": "In vitro ability to displace muscarinic agonist [3H]oxotremorine-M from high affinity state of the receptor in rat cerebral cortical membranes", "assay_type": "cell membranes", "details": "Membrane", "outline": "as §2"}, "[11]": {"biological_target": "T2, Muscarinic acetylcholine receptor M1", "experiment": "Compound was tested in vitro for depolarizing response on the rat superior cervical ganglion (mediated by Muscarinic M1 receptor", "assay_type": "functional, tissue-based", "outline": "as §1"}}, "data": [{"smiles": "Cc1noc([C@H]2CN3CC[C@H]2C3)n1", "values": [{"measurement": "Ratio", "setting": "[1]", "result": 1200}, {"measurement": "EC50", "setting": "[2]", "result": 0.039, "unit": "nM"}, {"measurement": "EC50", "setting": "[3]", "result": 2.4, "unit": "nM"}, {"measurement": "RM", "setting": "[4]", "result": 0.91}, {"measurement": "RM", "setting": "[5]", "result": 0.91}, {"measurement": "K app", "setting": "[6]", "result": 0.027, "unit": "nM"}, {"measurement": "RM", "setting": "[7]", "result": 0.94}, {"measurement": "K app", "setting": "[8]", "result": 32, "unit": "nM"}, {"measurement": "EC50", "setting": "[9]", "result": 0.045, "unit": "nM"}]}, {"smiles": "Cc1noc([C@@H]2CN3CC[C@@H]2C3)n1", "values": [{"measurement": "Ratio", "setting": "[1]", "result": 1200}, {"measurement": "EC50", "setting": "[2]", "result": 3.3, "unit": "nM"}, {"measurement": "EC50", "setting": "[3]", "result": 7, "unit": "nM"}, {"measurement": "RM", "setting": "[4]", "result": 0.94}, {"measurement": "RM", "setting": "[5]", "result": 0.97}, {"measurement": "RM", "setting": "[7]", "result": 1.16}, {"measurement": "K app", "setting": "[8]", "result": 370, "unit": "nM"}, {"measurement": "EC50", "setting": "[9]", "result": 2.4, "unit": "nM"}, {"measurement": "K app", "setting": "[10]", "result": 0.32, "unit": "nM"}]}, {"smiles": "Cc1noc([C@H]2CN3CC[C@@H]2C3)n1", "values": [{"measurement": "Ratio", "setting": "[1]", "result": 1400}, {"measurement": "EC50", "setting": "[2]", "result": 19, "unit": "nM"}, {"measurement": "RM", "setting": "[4]", "result": 0.96}, {"measurement": "RM", "setting": "[5]", "result": 0.93}, {"measurement": "K app", "setting": "[6]", "result": 1.6, "unit": "nM"}, {"measurement": "EC50", "setting": "[11]", "result": 90, "unit": "nM"}, {"measurement": "RM", "setting": "[7]", "result": 0.76}, {"measurement": "K app", "setting": "[8]", "result": 2200, "unit": "nM"}, {"measurement": "EC50", "setting": "[9]", "result": 16, "unit": "nM"}]}, {"smiles": "C[N+](C)(C)CCOC(N)=O", "values": [{"measurement": "Ratio", "setting": "[1]", "result": 4500}, {"measurement": "K app", "setting": "[6]", "result": 4.9, "unit": "nM"}, {"measurement": "K app", "setting": "[8]", "result": 22000, "unit": "nM"}]}]}
